Data taken from article PMC6976987 (Molecular Genetics and Metabolism Reports, 2020).

Experiments:
Safety assessments [1] = format: in vivo, human
How it was run: (§1)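 Open-label study in healthy adults. Safety was monitored after a single dose (Day 1), during multiple doses alone (Days 2–8), and during co-dosing (Days 9–15 with the CYP3A/P-gp inhibitor; Days 9–18 with the CYP2D6 inhibitor). Measures: treatment-emergent AEs, clinical labs, vital signs, physical exams, 12-lead ECG, 12 h continuous telemetry. An AE counted as treatment-related if possibly, probably or definitely related to study drug.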

Safety assessments [2] = format: in vivo, human; conditions: concomitant dosing with eliglustat, N = 33
How it was run: as §1

SMILES	subjects reporting AEs related to paroxetine (Safety assessments [1]; concomitant dosing with eliglustat, N = 35) [%]	subjects with moderate clinically significant increases in blood pressure (Safety assessments [1]; concomitant dosing, deemed probably related to paroxetine) [%]	subjects reporting AEs related to ketoconazole (Safety assessments [2]) [%]
Fc1ccc([C@@H]2CCNC[C@H]2COc2ccc3c(c2)OCO3)cc1 [paroxetine]	71.4	17.1	
CC(=O)N1CCN(c2ccc(OCC3COC(Cn4ccnc4)(c4ccc(Cl)cc4Cl)O3)cc2)CC1 (stereo not drawn) [ketoconazole]			33.3
